Results: ChEMBL document CHEMBL1143387, “Synthesis of 18F-labelled 2-(4'-fluorophenyl)-1,3-benzothiazole and evaluation as amyloid imaging agent in comparison with [11C]PIB” (Bioorg Med Chem Lett, 2009)

Tests used:
Kidney [1] = assay: Biodistribution in NMRI mouse kidneys assessed per gram of tissue at 3.7 MBq/mL after 60 mins by gamma counter; assay type: ADME, organism-based; conditions: in vivo, 1 h
Method in brief: (§1)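 Male NMRI mice (30–40 g), anaesthetised by ip Hypnorm (0.1 ml), given 0.1 ml diluted tracer via tail vein (ethanol ≤10%, THF ≤0.02%). Killed by decapitation at 2 or 60 min pi, n = 4 per time point. Blood and organs dissected and weighed, radioactivity gamma-counted with background correction. Reported as % ID or % ID/g; total blood activity assumes blood mass 7% of body mass.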

Liver [2] = assay: Biodistribution in NMRI mouse liver at 3.7 MBq/mL after 2 mins by gamma counter; assay type: ADME, organism-based; conditions: in vivo; method in brief: as §1
Liver [3] = assay: Biodistribution in NMRI mouse liver assessed per gram of tissue at 3.7 MBq/mL after 2 mins by gamma counter; assay type: ADME, organism-based; conditions: in vivo; method in brief: as §1
Liver [4] = assay: Biodistribution in NMRI mouse liver at 3.7 MBq/mL after 60 mins by gamma counter; assay type: ADME, organism-based; conditions: in vivo, 1 h; method in brief: as §1
Liver [5] = assay: Biodistribution in NMRI mouse liver assessed per gram of tissue at 3.7 MBq/mL after 60 mins by gamma counter; assay type: ADME, organism-based; conditions: in vivo, 1 h; method in brief: as §1
Lung [6] = assay: Biodistribution in NMRI mouse lungs at 3.7 MBq/mL after 2 mins by gamma counter; assay type: ADME, organism-based; conditions: in vivo; method in brief: as §1
Lung [7] = assay: Biodistribution in NMRI mouse lungs assessed per gram of tissue at 3.7 MBq/mL after 2 mins by gamma counter; assay type: ADME, organism-based; conditions: in vivo; method in brief: as §1
Lung [8] = assay: Biodistribution in NMRI mouse lungs at 3.7 MBq/mL after 60 mins by gamma counter; assay type: ADME, organism-based; conditions: in vivo, 1 h; method in brief: as §1
Lung [9] = assay: Biodistribution in NMRI mouse lungs assessed per gram of tissue at 3.7 MBq/mL after 60 mins by gamma counter; assay type: ADME, organism-based; conditions: in vivo, 1 h; method in brief: as §1
Intestine = assay: Biodistribution in NMRI mouse intestine at 3.7 MBq/mL after 2 mins by gamma counter; assay type: ADME, organism-based; conditions: in vivo; method in brief: as §1
Blood [10] = assay: Biodistribution in NMRI mouse blood at 3.7 MBq/mL after 2 mins by gamma counter; assay type: ADME, organism-based; conditions: in vivo; method in brief: as §1
Blood [11] = assay: Biodistribution in NMRI mouse blood assessed per gram of tissue at 3.7 MBq/mL after 2 mins by gamma counter; assay type: ADME, organism-based; conditions: in vivo; method in brief: as §1
Blood [12] = assay: Biodistribution in NMRI mouse blood at 3.7 MBq/mL after 60 mins by gamma counter; assay type: ADME, organism-based; conditions: in vivo, 1 h; method in brief: as §1
Blood [13] = assay: Biodistribution in NMRI mouse blood assessed per gram of tissue at 3.7 MBq/mL after 60 mins by gamma counter; assay type: ADME, organism-based; conditions: in vivo, 1 h; method in brief: as §1
[14] = Biodistribution in NMRI mouse cerebrum at 3.7 MBq/mL after 2 mins by gamma counter; assay type: ADME, organism-based; conditions: in vivo; method in brief: as §1
[15] = Biodistribution in NMRI mouse cerebrum assessed per gram of tissue at 3.7 MBq/mL after 2 mins by gamma counter; assay type: ADME, organism-based; conditions: in vivo; method in brief: as §1
[16] = Biodistribution in NMRI mouse cerebrum at 3.7 MBq/mL after 60 mins by gamma counter; assay type: ADME, organism-based; conditions: in vivo, 1 h; method in brief: as §1
[17] = Biodistribution in NMRI mouse cerebrum assessed per gram of tissue at 3.7 MBq/mL after 60 mins by gamma counter; assay type: ADME, organism-based; conditions: in vivo, 1 h; method in brief: as §1
Cerebellum [18] = assay: Biodistribution in NMRI mouse cerebellum at 3.7 MBq/mL after 2 mins by gamma counter; assay type: ADME, organism-based; conditions: in vivo; method in brief: as §1
Cerebellum [19] = assay: Biodistribution in NMRI mouse cerebellum assessed per gram of tissue at 3.7 MBq/mL after 2 mins by gamma counter; assay type: ADME, organism-based; conditions: in vivo; method in brief: as §1
Cerebellum [20] = assay: Biodistribution in NMRI mouse cerebellum at 3.7 MBq/mL after 60 mins by gamma counter; assay type: ADME, organism-based; conditions: in vivo, 1 h; method in brief: as §1
Cerebellum [21] = assay: Biodistribution in NMRI mouse cerebellum assessed per gram of tissue at 3.7 MBq/mL after 60 mins by gamma counter; assay type: ADME, organism-based; conditions: in vivo, 1 h; method in brief: as §1
[22] = Biodistribution in NMRI mouse liver/gallbladder at 3.7 MBq/mL after 2 mins by gamma counter; assay type: ADME, organism-based; conditions: in vivo; method in brief: as §1
[23] = Biodistribution in NMRI mouse liver/gallbladder at 3.7 MBq/mL after 60 mins by gamma counter; assay type: ADME, organism-based; conditions: in vivo, 1 h; method in brief: as §1
Kidney [24] = assay: Biodistribution in NMRI mouse kidneys at 3.7 MBq/mL after 60 mins by gamma counter; assay type: ADME, organism-based; conditions: in vivo, 1 h; method in brief: as §1
Kidney [25] = assay: Biodistribution in NMRI mouse kidneys assessed per gram of tissue at 3.7 MBq/mL after 2 mins by gamma counter; assay type: ADME, organism-based; conditions: in vivo; method in brief: as §1
Kidney [26] = assay: Biodistribution in NMRI mouse kidneys at 3.7 MBq/mL after 2 mins by gamma counter; assay type: ADME, organism-based; conditions: in vivo; method in brief: as §1
[27] = Biodistribution in NMRI mouse urine at 3.7 MBq/mL after 60 mins by gamma counter; assay type: ADME, organism-based; conditions: in vivo, 1 h; method in brief: as §1
[28] = Biodistribution in NMRI mouse urine at 3.7 MBq/mL after 2 mins by gamma counter; assay type: ADME, organism-based; conditions: in vivo; method in brief: as §1
[29] = Partition coefficient, log P at pH 7.4; assay type: physicochemical; conditions: octanol/water

- Activity (Kidney [1]): 8.2 % ID/g
- Activity (Liver [2]): 21.8 %ID
- Activity (Liver [3]): 10.2 % ID/g
- Activity (Liver [4]): 11.7 %ID
- Activity (Liver [5]): 5.3 % ID/g
- Activity (Lung [6]): 3.9 %ID
- Activity (Lung [7]): 13.8 % ID/g
- Activity (Lung [8]): 0.4 %ID
- Activity (Lung [9]): 1.5 % ID/g
- Activity (Intestine): 8.5 %ID
- Activity (Blood [10]): 7.8 %ID
- Activity (Blood [11]): 2.9 % ID/g
- Activity (Blood [12]): 1.8 %ID
- Activity (Blood [13]): 0.6 % ID/g
- Activity [14]: 1.03 %ID
- Activity [15]: 3.2 % ID/g
- Activity [16]: 0.07 %ID
- Activity [17]: 0.21 % ID/g
- Activity (Cerebellum [18]): 0.33 %ID
- Activity (Cerebellum [19]): 3.35 % ID/g
- Activity (Cerebellum [20]): 0.02 %ID
- Activity (Cerebellum [21]): 0.21 % ID/g
- Activity [22]: 30.3 %ID
- Activity [23]: 49.4 %ID
- Activity (Kidney [24]): 5.9 %ID
- Activity (Kidney [25]): 17.9 % ID/g
- Activity (Kidney [26]): 11.4 %ID
- Activity [27]: 15.5 %ID
- Activity [28]: 0.6 %ID
- logD [29]: 2.86
Structure (SMILES): [18F]c1ccc(-c2nc3ccccc3s2)cc1
